Measured values published in ChEMBL document CHEMBL2040752, “Synthesis and effects of some novel tetrahydronaphthalene derivatives on proliferation and nitric oxide production in lipopolysaccharide activated Raw 264.7 macrophages” (Eur J Med Chem, 2011).
Active and inactive are the calls of the source. The calls are words filed in the database; no cut-off is given here.

These compounds were tested on RAW264.7 (assay: Cytotoxicity against mouse RAW264.7 cells at 50 uM by MTT assay). Conditions: raw264.7, 50 µM.
Assay type: cell-based
In short: (§1)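 RAW 264.7 macrophages (4 ×10⁴ per well) pretreated with compound for 1 h, then held with or without LPS ([…]) for 20 h. After the supernatant was removed for nitrite assay, cells got 0.5 mg/mL MTT for 1 h at 37 °C. Formazan was dissolved in DMSO for at least 2 h in the dark and read at 550 nm; data are absorbance, mean ± S.D.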

Row | Compound | Activity
1 | COc1ccc(CCCC(=O)Nc2cc3c(cc2C)C(C)(C)CCC3(C)C)cc1OC | Toxic
2 | CC1(C)CCC(C)(C)c2cc(C(=O)NN3CCOCC3)ccc21 | Toxic
3 | CC1(C)CCC(C)(C)c2cc(C(=O)NC3CCN(Cc4ccccc4)CC3)ccc21 | Non-toxic
4 | COc1cc(/C=C/C(=O)Nc2cc3c(cc2C)C(C)(C)CCC3(C)C)ccc1O | Toxic
5 | O=C(O)CCCCC1CCSS1 (stereo not drawn) [LIPOIC ACID, ALPHA] | Non-toxic
6 | CC1(C)CCC(C)(C)c2cc(C(=O)Nc3nccs3)ccc21 | Toxic
7 | CC1(C)CC(N)CC(C)(C)N1[O] [TEMPAMINE] | Non-toxic
8 | Cc1cc2c(cc1NC(=O)/C=C/c1ccccc1)C(C)(C)CCC2(C)C | Toxic
9 | CC1(C)CCC(C)(C)c2cc(C(=O)NC3CC3)ccc21 | Toxic
10 | Cc1cc2c(cc1NC(=O)CCCc1ccccc1)C(C)(C)CCC2(C)C | Toxic
11 | CC1(C)CCC(C)(C)c2cc(C(=O)NN3CCCCCC3)ccc21 | Toxic
12 | CC1(C)CCC(C)(C)c2cc(C(=O)Nc3nc4ccccc4[nH]3)ccc21 | Non-toxic
13 | COc1cc(/C=C/C(=O)O)ccc1O [FERULATE] | Non-toxic
14 | COc1ccc(/C=C/C(=O)Nc2cc3c(cc2C)C(C)(C)CCC3(C)C)cc1OC | Non-toxic
15 | Cc1cc2c(cc1NC(=O)c1ccc3c(c1)C(C)(C)CCC3(C)C)C(C)(C)CCC2(C)C | Toxic
16 | CC1(C)CCC(C)(C)c2cc(C(=O)NCCN3CCOCC3)ccc21 | Toxic
17 | CC1(C)CCC(C)(C)c2cc(C(=O)NC3CC(C)(C)N([O])C(C)(C)C3)ccc21 | Toxic
18 | CC1(C)CCC(C)(C)c2cc(C(=O)NCc3ccc(F)cc3F)ccc21 | Toxic
19 | Cc1cc2c(cc1NC(=O)/C=C/c1ccc(O)c(O)c1)C(C)(C)CCC2(C)C | Toxic
20 | Cc1cc2c(cc1NC(=O)C1(C)CCc3c(C)c(O)c(C)c(C)c3O1)C(C)(C)CCC2(C)C (stereo not drawn) | Toxic
21 | CC1=C(/C=C/C(C)=C/C=C/C(C)=C/C(=O)O)C(C)(C)CCC1 [TRETINOIN] | Non-toxic
22 | Cc1c(C)c2c(c(C)c1O)CCC(C)(C(=O)O)O2 (stereo not drawn) [TROLOX] | Non-toxic
23 | O=C(O)/C=C/c1ccc(O)c(O)c1 [CAFFEIC ACID] | Non-toxic
24 | CC1(C)CC(NC(=O)c2ccc3c(c2)C(C)(C)CCC3(C)C)CC(C)(C)N1 | Non-toxic
25 | CC1(C)CCC(C)(C)c2cc(C(=O)Nc3cc[nH]c(=O)n3)ccc21 | Toxic
26 | CC1(C)CCC(C)(C)c2cc(C(=O)NN3CCCCC3)ccc21 | Toxic

The compounds below were run on RAW264.7 (assay: Inhibition of nitrite level in LPS-induced mouse RAW264.7 cells at 5 uM by Griess assay relative to LPS treated control). Conditions: not given.
Assay type: functional
In short: (§2)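 RAW 264.7 cells (4 ×10⁴ per well) pre-incubated with compound for 1 h, then stimulated with LPS ([…]) for 20 h. Supernatant mixed 1:1 with Griess reagent (1% sulfanilamide, 0.1% naphthylethylenediamine dihydrochloride, 2% phosphoric acid) for 10 min at room temperature, read at 550 nm against a NaNO₂ standard curve. Nitrite in the LPS-only group is set as 100%; % inhibition given as mean ± value.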

Row | Compound | inhibition | inhibition at 5 µM
27 | COc1ccc(CCCC(=O)Nc2cc3c(cc2C)C(C)(C)CCC3(C)C)cc1OC | inactive | –
28 | CC1(C)CCC(C)(C)c2cc(C(=O)Nc3ncccn3)ccc21 | inactive | –
29 | CC1(C)CCC(C)(C)c2cc(C(=O)NN3CCOCC3)ccc21 | – | 5.8%
30 | CC1(C)CCC(C)(C)c2cc(C(=O)NC3CCN(Cc4ccccc4)CC3)ccc21 | – | 21%
31 | COc1cc(/C=C/C(=O)Nc2cc3c(cc2C)C(C)(C)CCC3(C)C)ccc1O | – | 17.8%
32 | O=C(O)CCCCC1CCSS1 (stereo not drawn) [LIPOIC ACID, ALPHA] | – | 25.2%
33 | CC1(C)CCC(C)(C)c2cc(C(=O)Nc3nccs3)ccc21 | inactive | –
34 | CC1(C)CC(N)CC(C)(C)N1[O] [TEMPAMINE] | – | 26.9%
35 | Cc1cc2c(cc1NC(=O)/C=C/c1ccccc1)C(C)(C)CCC2(C)C | inactive | –
36 | CC1(C)CCC(C)(C)c2cc(C(=O)Nc3cccc4ccccc34)ccc21 | – | 10.5%
37 | CC1(C)CCC(C)(C)c2cc(C(=O)NC3CC3)ccc21 | – | 20.5%
38 | Cc1cc2c(cc1NC(=O)CCCc1ccccc1)C(C)(C)CCC2(C)C | inactive | –
39 | CC1(C)CCC(C)(C)c2cc(C(=O)NN3CCCCCC3)ccc21 | – | 25.7%
40 | CC1(C)CCC(C)(C)c2cc(C(=O)Nc3nc4ccccc4[nH]3)ccc21 | – | 15.6%
41 | COc1cc(/C=C/C(=O)O)ccc1O [FERULATE] | – | 24.8%
42 | COc1ccc(/C=C/C(=O)Nc2cc3c(cc2C)C(C)(C)CCC3(C)C)cc1OC | – | 24.1%
43 | Cc1cc2c(cc1NC(=O)c1ccc3c(c1)C(C)(C)CCC3(C)C)C(C)(C)CCC2(C)C | inactive | –

Row | Compound | inhibition | inhibition at 5 µM
44 | CC1(C)CCC(C)(C)c2cc(C(=O)NCc3ccc(Cl)cc3Cl)ccc21 | inactive | –
45 | CC1(C)CCC(C)(C)c2cc(C(=O)NCCN3CCOCC3)ccc21 | – | 14.3%
46 | CC1(C)CCC(C)(C)c2cc(C(=O)NC3CC(C)(C)N([O])C(C)(C)C3)ccc21 | – | 18.2%
47 | CC1(C)CCC(C)(C)c2cc(C(=O)NCc3ccc(F)cc3F)ccc21 | inactive | –
48 | CCOC(=O)N1CCC(NC(=O)c2ccc3c(c2)C(C)(C)CCC3(C)C)CC1 | inactive | –
49 | CC1(C)CCC(C)(C)c2cc(C(=O)NCc3ccccc3)ccc21 | inactive | –
50 | Cc1cc2c(cc1NC(=O)/C=C/c1ccc(O)c(O)c1)C(C)(C)CCC2(C)C | – | 23.3%
51 | Cc1cc2c(cc1NC(=O)C1(C)CCc3c(C)c(O)c(C)c(C)c3O1)C(C)(C)CCC2(C)C (stereo not drawn) | inactive | –
52 | CC1=C(/C=C/C(C)=C/C=C/C(C)=C/C(=O)O)C(C)(C)CCC1 [TRETINOIN] | – | 57.2%
53 | CC(=O)Oc1c(C)c(C)c2c(c1C)CCC(C)(C(=O)Nc1cc3c(cc1C)C(C)(C)CCC3(C)C)O2 (stereo not drawn) | – | 15.8%
54 | Cc1c(C)c2c(c(C)c1O)CCC(C)(C(=O)O)O2 (stereo not drawn) [TROLOX] | – | 33.4%
55 | O=C(O)/C=C/c1ccc(O)c(O)c1 [CAFFEIC ACID] | – | 23.2%
56 | CC1(C)CC(NC(=O)c2ccc3c(c2)C(C)(C)CCC3(C)C)CC(C)(C)N1 | – | 19.1%
57 | Cc1cc2c(cc1NC(=O)CCCC[C@@H]1CCSS1)C(C)(C)CCC2(C)C | – | 28.5%
58 | CC1(C)CCC(C)(C)c2cc(C(=O)Nc3cc[nH]c(=O)n3)ccc21 | – | 11.5%
59 | CC1(C)CCC(C)(C)c2cc(C(=O)NN3CCCCC3)ccc21 | inactive | –

What follows are compounds tested on RAW264.7 (assay: Inhibition of nitrite level in LPS-induced mouse RAW264.7 cells at 50 uM by Griess assay relative to LPS treated control). Conditions: not given.
Assay type: functional
In short: as §2

Row | Compound | inhibition | inhibition at 50 µM
60 | COc1ccc(CCCC(=O)Nc2cc3c(cc2C)C(C)(C)CCC3(C)C)cc1OC | inactive | –
61 | CC1(C)CCC(C)(C)c2cc(C(=O)Nc3ncccn3)ccc21 | – | 18.6%
62 | CC1(C)CCC(C)(C)c2cc(C(=O)NN3CCOCC3)ccc21 | – | 34.3%
63 | CC1(C)CCC(C)(C)c2cc(C(=O)NC3CCN(Cc4ccccc4)CC3)ccc21 | – | 22.5%
64 | COc1cc(/C=C/C(=O)Nc2cc3c(cc2C)C(C)(C)CCC3(C)C)ccc1O | – | 48%
65 | O=C(O)CCCCC1CCSS1 (stereo not drawn) [LIPOIC ACID, ALPHA] | – | 46%
66 | CC1(C)CCC(C)(C)c2cc(C(=O)Nc3nccs3)ccc21 | – | 33.5%
67 | CC1(C)CC(N)CC(C)(C)N1[O] [TEMPAMINE] | – | 45.6%
68 | Cc1cc2c(cc1NC(=O)/C=C/c1ccccc1)C(C)(C)CCC2(C)C | inactive | –
69 | CC1(C)CCC(C)(C)c2cc(C(=O)Nc3cccc4ccccc34)ccc21 | – | 5.7%
70 | CC1(C)CCC(C)(C)c2cc(C(=O)NC3CC3)ccc21 | – | 38.2%
71 | Cc1cc2c(cc1NC(=O)CCCc1ccccc1)C(C)(C)CCC2(C)C | inactive | –
72 | CC1(C)CCC(C)(C)c2cc(C(=O)NN3CCCCCC3)ccc21 | – | 43.6%
73 | CC1(C)CCC(C)(C)c2cc(C(=O)Nc3nc4ccccc4[nH]3)ccc21 | – | 45.7%
74 | COc1cc(/C=C/C(=O)O)ccc1O [FERULATE] | – | 39.1%
75 | COc1ccc(/C=C/C(=O)Nc2cc3c(cc2C)C(C)(C)CCC3(C)C)cc1OC | – | 32.8%
76 | Cc1cc2c(cc1NC(=O)c1ccc3c(c1)C(C)(C)CCC3(C)C)C(C)(C)CCC2(C)C | inactive | –

Row | Compound | inhibition | inhibition at 50 µM
77 | CC1(C)CCC(C)(C)c2cc(C(=O)NCc3ccc(Cl)cc3Cl)ccc21 | – | 6.6%
78 | CC1(C)CCC(C)(C)c2cc(C(=O)NCCN3CCOCC3)ccc21 | – | 40.1%
79 | CC1(C)CCC(C)(C)c2cc(C(=O)NC3CC(C)(C)N([O])C(C)(C)C3)ccc21 | – | 59.2%
80 | CC1(C)CCC(C)(C)c2cc(C(=O)NCc3ccc(F)cc3F)ccc21 | – | 7.7%
81 | CCOC(=O)N1CCC(NC(=O)c2ccc3c(c2)C(C)(C)CCC3(C)C)CC1 | – | 30%
82 | CC1(C)CCC(C)(C)c2cc(C(=O)NCc3ccccc3)ccc21 | – | 15.9%
83 | Cc1cc2c(cc1NC(=O)/C=C/c1ccc(O)c(O)c1)C(C)(C)CCC2(C)C | – | 46.2%
84 | Cc1cc2c(cc1NC(=O)C1(C)CCc3c(C)c(O)c(C)c(C)c3O1)C(C)(C)CCC2(C)C (stereo not drawn) | – | 10.5%
85 | CC1=C(/C=C/C(C)=C/C=C/C(C)=C/C(=O)O)C(C)(C)CCC1 [TRETINOIN] | – | 66%
86 | CC(=O)Oc1c(C)c(C)c2c(c1C)CCC(C)(C(=O)Nc1cc3c(cc1C)C(C)(C)CCC3(C)C)O2 (stereo not drawn) | – | 4.4%
87 | Cc1c(C)c2c(c(C)c1O)CCC(C)(C(=O)O)O2 (stereo not drawn) [TROLOX] | – | 39.3%
88 | O=C(O)/C=C/c1ccc(O)c(O)c1 [CAFFEIC ACID] | – | 44.2%
89 | CC1(C)CC(NC(=O)c2ccc3c(c2)C(C)(C)CCC3(C)C)CC(C)(C)N1 | – | 42.9%
90 | Cc1cc2c(cc1NC(=O)CCCC[C@@H]1CCSS1)C(C)(C)CCC2(C)C | – | 22.8%
91 | CC1(C)CCC(C)(C)c2cc(C(=O)Nc3cc[nH]c(=O)n3)ccc21 | – | 21.1%
92 | CC1(C)CCC(C)(C)c2cc(C(=O)NN3CCCCC3)ccc21 | – | 10.5%

What follows are compounds tested on RAW264.7 (assay: Cytotoxicity against mouse RAW264.7 cells at 5 uM by MTT assay). Conditions: raw264.7, 5 µM.
Assay type: cell-based
In short: as §1

Row | Compound | Activity
93 | CC1(C)CCC(C)(C)c2cc(C(=O)NC3CCN(Cc4ccccc4)CC3)ccc21 | Non-toxic
94 | O=C(O)CCCCC1CCSS1 (stereo not drawn) [LIPOIC ACID, ALPHA] | Non-toxic
95 | CC1(C)CC(N)CC(C)(C)N1[O] [TEMPAMINE] | Non-toxic
96 | CC1(C)CCC(C)(C)c2cc(C(=O)Nc3nc4ccccc4[nH]3)ccc21 | Non-toxic
97 | COc1cc(/C=C/C(=O)O)ccc1O [FERULATE] | Non-toxic
98 | COc1ccc(/C=C/C(=O)Nc2cc3c(cc2C)C(C)(C)CCC3(C)C)cc1OC | Non-toxic
99 | Cc1cc2c(cc1NC(=O)c1ccc3c(c1)C(C)(C)CCC3(C)C)C(C)(C)CCC2(C)C | Toxic
100 | CC1=C(/C=C/C(C)=C/C=C/C(C)=C/C(=O)O)C(C)(C)CCC1 [TRETINOIN] | Non-toxic
101 | Cc1c(C)c2c(c(C)c1O)CCC(C)(C(=O)O)O2 (stereo not drawn) [TROLOX] | Non-toxic
102 | O=C(O)/C=C/c1ccc(O)c(O)c1 [CAFFEIC ACID] | Non-toxic
103 | CC1(C)CC(NC(=O)c2ccc3c(c2)C(C)(C)CCC3(C)C)CC(C)(C)N1 | Non-toxic
